Screening data as filed in PubChem.
Most compounds without a hit are left out; they make up all but 2.9% or so of the library.
Calb FLC – affects C. albicans growth with fluconazole; 300,000 compounds, 0.57% hits; growth inhibition, % (concentration not given with the values); AID 1979; C. albicans CaCi-2 (fluconazole-resistant clinical isolate) + fluconazole, Alamar Blue growth, 48 h;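 active = growth inhibition above about 58% in most replicates, limit read from the data, passing the limit was not always enough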;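 also: all wells also contain fluconazole at 8 µg/ml as a sub-toxic cotreatment; 0% = median of DMSO wells and 100% = median of geldanamycin control wells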
TAG inh – reduces triacylglycerol accumulation in H9c2 cells; inhibition, % at 12.5 µM; Nile Red lipid (TAG) fluorescence; cells loaded with 200 µM oleic acid; 230,000 compounds, 0.66% hits;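 active = pattern-corrected inhibition of lipid staining of at least 50% with the nuclear-stain viability signal not falling by more than 50%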;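 also: 0% = DMSO wells and 100% = triacsin C control wells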
MC4R antag cAMP – human MC4R antagonism in cAMP assay. P32245. MC4R-expressing cells, MTII-stimulated cAMP, LANCE TR-FRET. inhibition, % at 6.5 µM. 360,000 compounds, 0.48% hits. AID 540295;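 active = inhibition above its plate's cutoff, the mean of tested wells on that plate plus 3 SD, cut at about 29% in these data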;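 also: 0% = Melanotan II alone and 100% = Melanotan II plus saturating MCL0020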
Target sequence (P32245 whole entry, looked up): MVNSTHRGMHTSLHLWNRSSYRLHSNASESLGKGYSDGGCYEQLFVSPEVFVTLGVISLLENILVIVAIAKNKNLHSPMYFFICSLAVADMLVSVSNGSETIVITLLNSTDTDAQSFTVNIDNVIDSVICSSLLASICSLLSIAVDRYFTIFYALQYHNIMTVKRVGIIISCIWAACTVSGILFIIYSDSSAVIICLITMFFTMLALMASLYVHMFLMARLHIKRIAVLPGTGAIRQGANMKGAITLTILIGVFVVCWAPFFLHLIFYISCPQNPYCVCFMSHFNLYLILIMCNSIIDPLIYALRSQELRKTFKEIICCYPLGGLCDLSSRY
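System: U2OS cells stably expressing human melanocortin 4 receptor (MC4R). Reagent: Melanotan II challenge after compound preincubation. Doses: 6.5 µM. Times: 30-min compound, 1-h challenge, 1-h detection, room temperature. Measured by: TR-FRET with Eu-cAMP and labeled anti-cAMP, 671 nm. Replicates: singlicate.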
MC4R barr agon – human MC4R agonism via beta-arrestin; AID 540308; 360,000 compounds, 0.98% hits; U2OS MC4R beta-arrestin complementation, luminescence; percent of melanotan II response, DMSO zero; P32245; activation, % at 8.9 µM;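 active = activation above a per-plate cutoff, the mean activation of sample wells on that plate plus 3 SD, cut at about 8% in these data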
GalR3 antagonist – human GalR3 antagonism. HEK293 GalR3-CNG cAMP membrane potential fluorescence; galR3 body fused to GalR1 C-terminus. inhibition, % at 3 µM. 360,000 compounds, 0.44% hits;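 active = inhibition above the screen-wide average plus 3 SD, cut at about 13% in these data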;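 also: forskolin and galanin both at EC90 stimulate the cells; cAMP rise reported by CNG channel membrane potential dye signal; 0% = forskolin plus galanin with DMSO and 100% = forskolin alone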
Target sequence (O60755 1-299 limits assumed): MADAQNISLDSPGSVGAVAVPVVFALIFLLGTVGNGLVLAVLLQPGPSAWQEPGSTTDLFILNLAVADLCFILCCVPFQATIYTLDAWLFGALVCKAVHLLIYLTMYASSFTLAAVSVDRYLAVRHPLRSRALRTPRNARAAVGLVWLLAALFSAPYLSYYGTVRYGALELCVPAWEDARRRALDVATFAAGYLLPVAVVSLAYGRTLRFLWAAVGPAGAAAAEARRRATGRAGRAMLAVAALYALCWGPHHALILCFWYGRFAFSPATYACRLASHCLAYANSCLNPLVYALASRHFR
Efflux pump mplx – antifungal efflux pump inhibition, Nile Red retention | 330,000 compounds, 0.44% hits | inhibition, % at 10 µM | S. cerevisiae Candida pump triplex;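 active = plate passing quality check with inhibition over a set limit, or well fluorescence over plate mean plus 4 SD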;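 also: Nile Red retained in pooled yeast measured as flow cytometry median fluorescence; 0% = buffer negative control and 100% = Enniatin B positive control; higher means more Nile Red kept so more efflux inhibition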
MC4R barr ag – human MC4R beta-arrestin agonism confirmation | shares compounds with MC4R barr agon | U2OS MC4R beta-arrestin recruitment, luminescence; scaled DMSO 0%, Melanotan II 100% | activation, % at 8.9 µM | 2,400 compounds, 31% hits | AID 602192;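 active = mean activation across replicates above the hit cutoff set in the earlier primary screen, cut at about 8% in these data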
MOR-DOR barr ag – counter-screen for MC4R agonists: agonists of mu-delta opioid heterodimer. 2,400 compounds, 5.8% hits. activation, % at 9.2 µM. shares compounds with MC4R barr agon. U2OS PathHunter beta-arrestin, beta-gal luminescence; percent of deltorphin B response, DMSO zero. AID 602194;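 active = mean activation across replicates exceeds the hit threshold derived in the earlier primary screen, cut at about 18% in these data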;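 also: 100% = deltorphin B at 0.9 µM final and 0% = DMSO alone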
* hit, by the source's call; / = no result given.

SMILES | Calb FLC | TAG inh | MC4R antag cAMP | MC4R barr agon | GalR3 antagonist | Efflux pump mplx | MC4R barr ag | MOR-DOR barr ag
Cc1nc2ccc(S(=O)(=O)CCC(=O)NCc3ccc(Cl)cc3)cc2s1 | / | -9 | 8 | -1 | / | / | / | /
Cc1cccc(C(=O)OCC(=O)c2ccc3c(c2)OCCO3)c1O | / | -17 | -1 | 11* | -6 | 0 | 3 | 3
COc1ccc(-c2nc(-c3ccc(NC(=O)c4ccc(Br)o4)cc3)no2)cc1OC | -3 | 31 | 0 | 45* | -5 | 0 | 22* | 46*
OC(c1ccc(F)c(F)c1)c1nc(-c2cnc3ccccc3c2)cs1 (stereo not given) | / | -12 | -4 | 0 | -5 | / | / | /
Cc1ccccc1-c1cccc2c3c([nH]c12)[C@@H]1C[C@H]2[C@@H](C(=O)N1CC3)[C@H](C)ON2C | / | / | / | / | -6 | / | / | /
CC(C)(C)c1ccc(S(=O)(=O)NNC(=O)c2cc3ccccc3[nH]2)cc1 | 34 | / | 10 | 17* | -11 | 0 | 8 | 16
Cc1cccc(NC(=O)CNC(=O)CN2C(=O)NC(C)(CCC(C)C)C2=O)c1C (stereo not given) | / | -3 | 10 | -4 | -3 | / | / | /
Cc1ccc(C(C)C)c(OCC(=O)NNCC(=O)Nc2cccc(F)c2)c1 | / | 5 | -1 | 14* | -4 | 0 | 10* | 6
COc1ccc(/C=N/NC(=O)c2cccc(C(=O)N/N=C/c3ccc(OC)c(OC)c3)n2)cc1OC | -2 | / | -4 | -3 | -9 | / | / | /
CCC(C(=O)Nc1nnc(-c2ccco2)s1)c1ccccc1 (stereo not given) | -3 | 1 | 15 | 10* | 3 | 0 | 2 | 6
N#Cc1nc(-c2ccc(Cl)cc2)oc1NCc1ccco1 | -10 | 8 | 3 | 0 | -6 | 0 | / | /
CC(CCc1ccccc1)NC(=O)c1ccc(NC(=O)c2ccc(Cl)cc2Cl)cc1 (stereo not given) | 5 | / | 1 | 9.9* | -2 | 0 | 7 | 6
CCCCCCn1c(=O)n2n(c1=O)C[C@]1(OC(=O)NCc3ccccc3)CN(S(=O)(=O)c3ccc(C)cc3)C[C@]1(O)C2 | / | -26 | 8 | 0 | -2 | / | / | /
COc1ccc(F)cc1-c1cc(NC(C)=O)c2ncc(-c3cccc(C(F)(F)F)c3)n2c1 | / | 23 | 9 | 19* | -7 | / | 15* | 3
O=C(N[C@H](C(=O)N1CCC[C@H]1C(=O)NCc1ccccc1)C1CCCCC1)c1ccc(Cl)cc1Cl | / | / | / | / | -7 | / | / | /
CCn1c(SCC(=O)Nc2ccc3c(c2)oc2ccccc23)nnc1-c1ccc(N)cc1 | -30 | 7 | 10 | 15* | -8 | 0 | 16* | 19*
COC(=O)C1=C(C)N(Cc2ccccc2C(F)(F)F)C(=NCc2ccc3c(c2)OCO3)NC1c1ccccc1 (stereo not given) | / | / | / | / | 0 | / | / | /
COc1ccc(NC(=O)c2ccccc2NC(=O)CSc2ccccc2)cc1 | -15 | / | 1 | 13* | -1 | 0 | -1 | 5
O=C(NCCc1ccccc1)c1ccc(Cl)c(S(=O)(=O)N2CCCC2)c1 | 21 | / | 2 | -1 | / | 0 | / | /
Cn1c(N)nc2nc[nH]c2c1=S | / | 3 | -3 | 0 | -5 | / | / | /
O=C(Cc1cccc(NC(=O)C2CCCN(C(=O)C3CCCC3)C2)c1)Nc1cccc(C(=O)N2CCOCC2)c1 (stereo not given) | / | 23 | -1 | -1 | 3 | / | / | /
S=C1Nc2ccccc2Sc2ccc(Cl)cc21 | -11 | / | -9 | 23* | -6 | 0 | 10* | 7
Cc1ccc2nsnc2c1NC(=O)c1sc2ccccc2c1Cl | -8 | / | 6 | 13* | 0 | 0 | 3 | 4
CCCC#Cc1ccc2c(c1)O[C@H](CN(C)C(=O)CC1CC1)[C@H](C)CN([C@@H](C)CO)S2(=O)=O | / | 25 | 7 | -1 | -4 | / | / | /
COCCN1C[C@@H](CO)O[C@@H](n2cnc3c(NC(C)C)ncnc32)C1 | / | -6 | 5 | -1 | -6 | / | / | /
SMILES | Calb FLC | TAG inh | MC4R antag cAMP | MC4R barr agon | GalR3 antagonist | Efflux pump mplx | MC4R barr ag | MOR-DOR barr ag
O=C(COC(=O)/C=C/c1ccccc1Cl)NCCc1ccc(Cl)cc1Cl | -4 | / | 17 | 9.9* | 0 | 0 | 1 | 3
COc1ccc(Cn2c(=S)[nH]c3ccccc3c2=O)cc1 | 6 | / | 1 | 11* | -1 | 0 | -3 | 3
COC(=O)c1cc(=O)nc(NN=Cc2ccccc2O)s1 | / | / | / | / | -7 | / | / | /
COCCCn1c(-c2ccc(Cl)cc2)n[nH]c1=S | 0 | 25 | -4 | 4 | -2 | 0 | / | /
Cc1ccc(CNC(=O)c2ccc(COc3ccccc3)cc2)cc1 | -1 | / | -1 | 13* | -6 | 0 | -1 | 4
COCCCNc1ccn2nc(-c3ccc(Cl)cc3)cc2n1 | / | 13 | 13 | -1 | -6 | / | / | /
COc1cccc(C(=O)Nc2ccc(-c3nc4ccccc4o3)c(O)c2)c1 | 0 | / | -1 | 11* | -9 | 0 | 4 | 4
O=C(CSc1ccc(Cl)cc1)NC1CCCc2ccccc21 (stereo not given) | -5 | / | 3 | 11* | -3 | 0 | 3 | 5
COc1ccc(C(=O)CSc2nnc(CNc3ccc(C)cc3C)o2)cc1 | -9 | -32 | 9 | 11* | -5 | 0 | 11* | 12
Cc1sc2nc(C(C)C)nc(SCC(=O)NC3CC3)c2c1C | 3 | / | 18 | 1 | -10 | 0 | / | /
C=CCC[C@H](Cc1ccc(F)cc1)C(=O)OC[C@H](Cc1c[nH]c2ccccc12)NC(=O)[C@H](CC=C)CC(=O)N(CCO)Cc1ccccc1 | / | 18 | 20 | 2 | -7 | 0 | / | /
O=C(CSC1=Nc2ccccc2C2CC=NN12)Nc1ccc(F)cc1Cl (stereo not given) | -6 | 11 | -16 | 26* | -11 | 0 | 0 | 4
O=C(CCCN1C(=O)/C(=C/c2ccccc2)SC1=S)Nc1ccccc1O | 15 | -10 | -3 | 6 | 0 | 0 | / | /
O=C(COc1ccc2ccc(=O)oc2c1)Nc1ccc(CCO)cc1 | -7 | / | -2 | -2 | 2 | 0 | / | /
COc1ccc(-c2cc(C(=O)NCc3ccc(C(F)(F)F)cc3)[nH]n2)c(C)c1 | / | -9 | -3 | 0 | -6 | / | / | /
Cc1ccc(Cl)cc1NC(=O)c1ccccc1OCC(=O)Nc1ccc(Cl)cc1 | 5 | / | 23 | 15* | 2 | 0 | 8.2* | 8
Cc1cccc(NC(=O)C2(C)CC3c4ccccc4C2c2ccccc23)c1 (stereo not given) | -4 | / | -2 | 17* | -2 | 0 | 4 | 8
Cc1nn(-c2cccc(Cl)c2)c(Cl)c1/C=N/NC(=O)c1cccs1 | 8 | / | 0 | 25* | 1 | -1 | 3 | 9
